Converted amounts (≈) assume the structure as drawn. The source made the active and inactive calls. The calls are words filed in the database; no cut-off is given here.
What was measured:
A549 [1] = assay: Antioxidant activity in human A549 cells assessed as inhibition of AAPH-induced oxidative stress at 50 uM after 2 hrs by flow cytometric analysis relative to control; format: functional; settings: A549, 2 h
Summary of the method: (§1)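 A549 cells pretreated with AAPH 1 h to induce ROS stress, then compound added; intracellular ROS (hydrogen peroxides, hydroxyl radicals) quantified with DCFH-DA, by fluorescence imaging (×200) or flow cytometry; one representative of three independent experiments.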

[2] = Antioxidant activity assessed as superoxide radical anion scavenging activity by spectrophotometric analysis; format: functional
A549 [3] = assay: Antioxidant activity in human A549 cells assessed as decrease in AAPH-induced oxidative stress after 2 hrs by DCFH-DA staining-based fluorescent microscopic analysis; format: functional, cell-based; summary of the method: as §1
Escherichia coli = assay: Antibacterial activity against Escherichia coli after 24 hrs by agar dilution method; format: functional
Staphylococcus aureus = assay: Antibacterial activity against Staphylococcus aureus after 24 hrs by agar dilution method; format: functional
NIH3T3 = assay: Cytotoxicity against mouse NIH/3T3 cells after 48 hrs by SRB assay; format: cell-based; settings: NIH3T3, 48 h
A549 [4] = assay: Antioxidant activity in human A549 cells assessed as protection against H2O2-induced cell death at 50 to 100 uM preincubated for 1 hr prior to H2O2-challenge measured after 24 hrs by SRB assay; format: functional, cell-based
Bacillus cereus = assay: Antibacterial activity against Bacillus cereus after 24 hrs by agar dilution method; format: functional
[5] = tested on: Radical scavenging activity; assay: Antioxidant activity assessed as DPPH radical scavenging activity after 30 mins by spectrophotometric analysis; format: functional
Summary of the method: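 DPPH radical bleaching followed as loss of absorbance at 517 nm; IC50 derived; mean ± SD, n = 3.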

[6] = tested on: Staphylococcus epidermidis; assay: Antibacterial activity against Staphylococcus albus after 24 hrs by agar dilution method; format: functional
[7] = Antioxidant activity assessed as ferric ion reducing ability after 20 mins by spectrophotometric analysis; format: functional
A549 [8] = assay: Antioxidant activity in human A549 cells assessed as inhibition of AAPH-induced oxidative stress at 100 uM after 2 hrs by flow cytometric analysis relative to control; format: functional; settings: A549, 2 h; summary of the method: as §1
Pseudomonas aeruginosa = assay: Antibacterial activity against Pseudomonas aeruginosa after 24 hrs by agar dilution method; format: functional
[9] = Antioxidant activity assessed as hydroxyl radical scavenging activity after 1 hr by spectrophotometric analysis; format: functional

With `COc1cc(O)ccc1-c1nc2cc(O)ccc2[nH]1` as the molecule, how does the inhibition at 50 µM (A549 [1]) read?
The inhibition at 50 µM was 25.3%.

What about the EC50 [2] of the same molecule?
Its EC50 is over 200 µM.

And the Activity (A549 [3])?
Its Activity is “Active”.

What about the MBC (Escherichia coli) of the same molecule?
Its MBC is 25 µM (≈ 6.41 µg/mL).

And the MIC (Escherichia coli)?
Its MIC is 12.5 µM (≈ 3.2 µg/mL).

And the MIC (Staphylococcus aureus)?
Its MIC is over 200 µM.

What about the IC50 (NIH3T3) of the same molecule?
Its IC50 is over 200 µM.

What about the Activity (A549 [4]) of the same molecule?
The Activity was “Active”.

What about the MIC (Bacillus cereus) of the same molecule?
The MIC was over 200 µM.

And the EC50 [5]?
Its EC50 is 27 µM.

And the MIC [6]?
The MIC was over 200 µM.

And the Activity [7]?
The Activity was “Dose-dependent effect”.

And the inhibition at 100 µM (A549 [8])?
Its inhibition at 100 µM is 70.4%.

What about the MIC (Pseudomonas aeruginosa) of the same molecule?
Its MIC is over 200 µM.

And the EC50 [9]?
The EC50 was 46 µM.
